The source of these data is ChEMBL document CHEMBL3758075, “Synthesis and pharmacological evaluation of nucleoside prodrugs designed to target siderophore biosynthesis in Mycobacterium tuberculosis” (Bioorg Med Chem, 2016).

Series [1] is described as follows: Retention time of compound by RP-HPLC method. It is filed as physicochemical. The method in brief:
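Reversed-phase C18 column (5 µm, 4.6 × 250 mm). Mobile phase 20 mM triethylammonium bicarbonate pH 7.5 / acetonitrile. Gradient 5–70% acetonitrile over 10 min, then 90% to 16 min, then 3 min re-equilibration at 5%.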

Series [2] is described as follows: Aqueous stability in pH 1.2 simulated gastric fluid assessed as compound remaining after 2 hrs by HPLC method. It is filed as physicochemical. The settings on record: simulated gi fluid, pH 1.2, 2 h. The method in brief: (§1)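 Compound 100 µM (2% DMSO final) incubated in triplicate at 37 °C in simulated gastric fluid pH 1.2 or 100 mM HEPES pH 7.4. Samples taken at 0 and 120 min, placed on ice and analysed by RP-HPLC for prodrug and released parent; percentage of prodrug remaining at 120 min calculated.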

Series [3] is described as follows: Drug level in pH 7.4 HEPES buffer treated with 100 uM 9-[3-O-(Acetyl)-2,5-dideoxy-2-fluoro-5-{N-(N-2-hydroxybenzoyl)sulfamoyl}amino-b-D-ribofuranosyl]adenine triethylammonium salt for 2 hrs by HPLC analysis. It is filed as physicochemical. The settings on record: pH 7.4, 2 h. The method in brief: as §1
A short description of series [4]: Aqueous stability in pH 7.4 HEPES buffer assessed as compound remaining after 2 hrs by HPLC method. The conditions noted are these: pH 7.4, 2 h. It is filed as physicochemical. The procedure, abridged:
as §1

The subject of series [5] is Plasma. The series can be described thus: Stability in human plasma assessed as residual compound after 6 hrs by HPLC method. It is filed as ADME, cell-free. The method in brief:
(§2)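 Pooled female plasma (CD-1 mouse, Sprague-Dawley rat, human) preincubated 5 min at 37 °C, then spiked from a 10 mM DMSO stock; triplicate. Samples at 0–360 min quenched with equal volume 10% TCA, centrifuged, supernatant run on HPLC. Half-life or percentage remaining at 6 h derived.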

Series [6] has as its system Plasma. Kind of series: Stability in Sprague-Dawley rat plasma assessed as residual compound after 6 hrs by HPLC method. It counts as ADME, cell-free. The procedure, abridged:
as §2

Series [7] relates to Plasma. The series can be described thus: Half life in CD-1 mouse plasma assessed as N-(N-(((2R,3R,4R,5R)-5-(6-amino-9H-purin-9-yl)-4-fluoro-3-hydroxytetrahydrofuran-2-yl)methyl)sulfamoyl)-2-hydroxybenzamide by HPLC method. It is filed as ADME, cell-free. The procedure, abridged:
as §2

Series [8] is described as follows: Aqueous stability in pH 1.2 simulated gastric fluid assessed as prodrug remaining at 100 uM after 2 hrs by HPLC method. The settings on record: simulated gi fluid, pH 1.2, 2 h. It is filed as physicochemical. The procedure, abridged: as §1
Series [9] in a line: Aqueous stability in pH 7.4 HEPES buffer assessed as prodrug remaining at 100 uM after 2 hrs by HPLC method. It is filed as physicochemical. The conditions noted are these: pH 7.4, 2 h. The procedure, abridged: as §1
Series [10] can be described thus: Efflux ratio of permeability from basolateral to apical side over apical to basolateral side in human Caco2 cells incubated for 2 hrs by HPLC method. It is filed as ADME, cell-based. The conditions noted are these: Caco-2. The procedure, abridged: (§3)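 Caco-2 cells (passage 50–70) grown 21 days on 0.4 µm transwell inserts; wells with TER >300 Ωcm2 used. Apical CAB pH 6.0, basolateral CAB pH 7.4, preincubated 60 min at 65 rpm. Test compound 100 µM in donor with lucifer yellow for tight-junction integrity. Acceptor levels of prodrug plus hydrolyzed parent measured by HPLC over time with cumulative sampling. Papp = flux/(area × C0); efflux ratio = BL-AP/AP-BL.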
Background: Caco-2 cells form a polarised layer with tight junctions and transporters.

The nature of series [11]: Apparent permeability from basolateral to apical side in human Caco2 cells at 100 uM incubated for 2 hrs by HPLC method. It is filed as ADME, cell-based. The settings on record: Caco-2. The method in brief: as §3
Series [12] can be described thus: Permeability from apical to basolateral side in human Caco2 cells assessed as prodrug remaining in basolateral side for 2 hrs by HPLC method. It is filed as ADME, cell-based. The conditions noted are these: caco-2, 2 h. The procedure, abridged: (§4)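 Bidirectional Caco-2 transwell run (21-day monolayers, TER >300 Ωcm2, apical pH 6.0 / basolateral pH 7.4 buffers, 100 µM donor). Intact prodrug left in the apical and basolateral compartments at 2 h quantified by reversed-phase HPLC, with hydrolysis to parent tracked.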

Series [13] can be described thus: Permeability from basolateral to apical side in human Caco2 cells assessed as prodrug remaining in basolateral side for 2 hrs by HPLC method. The settings on record: caco-2, 2 h. It is filed as ADME, cell-based. The procedure, abridged:
as §4

In series [14] the test system is Plasma. The series can be described thus: Stability in CD-1 mouse plasma assessed as residual compound after 6 hrs by HPLC method. It counts as ADME, cell-free. The method in brief:
as §2

Series [15] in a line: Apparent permeability from apical to basolateral side in human Caco2 cells at 100 uM incubated for 2 hrs by HPLC method. It is filed as ADME, cell-based. The conditions noted are these: Caco-2. The method in brief: as §3
Series [16] can be described thus: Permeability from basolateral to apical side in human Caco2 cells assessed as prodrug remaining in apical side for 2 hrs by HPLC method. It counts as ADME, cell-based. The conditions noted are these: caco-2, 2 h. The procedure, abridged:
as §4

The nature of series [17]: Permeability from apical to basolateral side in human Caco2 cells assessed as prodrug remaining in apical side for 2 hrs by HPLC method. It is filed as ADME, cell-based. The conditions noted are these: caco-2, 2 h. The method in brief:
as §4

Series [18] concerns Plasma. The series can be described thus: Half life in Sprague-Dawley rat plasma assessed as N-(N-(((2R,3R,4R,5R)-5-(6-amino-9H-purin-9-yl)-4-fluoro-3-hydroxytetrahydrofuran-2-yl)methyl)sulfamoyl)-2-hydroxybenzamide by HPLC method. It is filed as ADME, cell-free. The procedure, abridged: as §2

The compound `Nc1ncnc2c1ncn2[C@@H]1O[C@H](CNS(=O)(=O)NC(=O)c2ccccc2O)[C@@H](O)[C@H]1F` registered a Retention_time in series [1] of 8.9 min. For the same compound, the Stability in [2] and in series [4] was 100% each time. Besides, the Drug metabolism result in series [3] is “metabolite_detected”.
In turn, `Nc1ncnc2c1ncn2[C@@H]1O[C@H](COS(=O)(=O)NC(=O)c2ccccc2O)[C@@H](O)[C@H]1O` showed a Retention_time in [1] of 7.8 min.
In turn, `CCCCC(=O)O[C@H]1[C@@H](F)[C@H](n2cnc3c(N)ncnc32)O[C@@H]1CNS(=O)(=O)NC(=O)c1ccccc1O.CCN(CC)CC` registered a Retention_time in series [1] of 11.9 min. In addition, the Stability in the series with Plasma [5] is reported as 66%; in the series on Plasma [6] it was 53%; in series [8], 98%; in series [9] it was 100%. In addition, the t1/2 in the series with Plasma [7] was 1.6 h.
Regarding `CCCCCCCCCCCC(=O)O[C@H]1[C@@H](F)[C@H](n2cnc3c(N)ncnc32)O[C@@H]1CNS(=O)(=O)NC(=O)c1ccccc1O.CCN(CC)CC`, in [1], the Retention_time turned out to be 9.9 min. Moreover, the Stability in the series on Plasma [5] was 98%; in the series on Plasma [6] it was 95%; in [8], 76%; in [9], 100%. Further, in the series with Plasma [7], the t1/2 worked out at 1.6 h.
As for `CCC(CC)C(=O)O[C@H]1[C@@H](F)[C@H](n2cnc3c(N)ncnc32)O[C@@H]1CNS(=O)(=O)NC(=O)c1ccccc1O.CCN(CC)CC`, the efflux ratio at 2 h in [10] was determined as 7.6. Moreover, the Stability is recorded as 94% with Plasma [5]; 93% in the series on Plasma [6]; 83% in the series with Plasma [14]; 100% in series [8]; 100% in series [9]. Moreover, the Papp B→A at 2 h, 100 µM in series [11] is 38 nm/s. The permeability in series [12] was found to be 90%; in series [13] it was 99%; in series [16], 78%; in [17] it was 97%. The Papp A→B at 2 h, 100 µM in series [15] amounted to 5 nm/s.
For `CCC(=O)O[C@H]1[C@@H](F)[C@H](n2cnc3c(N)ncnc32)O[C@@H]1CNS(=O)(=O)NC(=O)c1ccccc1O.CCN(CC)CC`, the Retention_time in series [1] was 10 min. In addition, the Stability in the series with Plasma [5] is on record as 70%; in the series with Plasma [6], 58%; in series [8] it was 97%; in [9], 100%. The t1/2 with Plasma [7] was 3.3 h.
Compound `CC(C)C(=O)O[C@H]1[C@@H](F)[C@H](n2cnc3c(N)ncnc32)O[C@@H]1CNS(=O)(=O)NC(=O)c1ccccc1O.CCN(CC)CC` showed a Retention_time in series [1] of 10.7 min. In addition, the efflux ratio at 2 h in series [10] turned out to be 8.5. Moreover, the Papp B→A at 2 h, 100 µM in [11] was determined as 34 nm/s. In addition, the permeability was determined as 73% in series [12], 95% in [13], 53% in series [16] and 88% in series [17]. Moreover, the results for the Stability (in the series with Plasma [6]; in series [8]; in series [9]) were 72%, 98% and 100%, respectively. In addition, the Papp A→B at 2 h, 100 µM in series [15] stood at 4 nm/s. The t1/2 in the series on Plasma [7] was 3.7 h.
In the case of `CCCCCCCC(=O)O[C@H]1[C@@H](F)[C@H](n2cnc3c(N)ncnc32)O[C@@H]1CNS(=O)(=O)NC(=O)c1ccccc1O.CCN(CC)CC`, the Retention_time in series [1] was determined as 13.7 min. Besides, the efflux ratio at 2 h in series [10] was found to be 1.8. Moreover, the Papp B→A at 2 h, 100 µM in series [11] was found to be 69 nm/s. The permeability in series [12] is 3%; in [13] it was 90%; in series [16], 1%; in [17], 29%. Also, the Stability with Plasma [6] is listed as 86%; in [8], 93%; in series [9], 98%. Also, the Papp A→B at 2 h, 100 µM in series [15] was found to be 39 nm/s. Moreover, the t1/2 in the series on Plasma [7] was determined as 0.7 h.
`CC(=O)O[C@H]1[C@@H](F)[C@H](n2cnc3c(N)ncnc32)O[C@@H]1CNS(=O)(=O)NC(=O)c1ccccc1O.CCN(CC)CC` registered a Retention_time in series [1] of 9.5 min. For the same compound, in [10], the efflux ratio at 2 h is 1.5. Moreover, the Stability with Plasma [5] is reported as 61%; in series [8], 97%; in series [9] it was 92%. In series [11], the Papp B→A at 2 h, 100 µM was determined as 16 nm/s. Besides, the permeability in [12] was found to be 81%; in series [13], 86%; in series [16], 88%; in series [17], 93%. In addition, the Papp A→B at 2 h, 100 µM in [15] worked out at 11 nm/s. Moreover, the t1/2 in the series on Plasma [7] was 4.6 h; in the series with Plasma [18], 5.7 h.
In series [1], `CCCC(=O)O[C@H]1[C@@H](F)[C@H](n2cnc3c(N)ncnc32)O[C@@H]1CNS(=O)(=O)NC(=O)c1ccccc1O.CCN(CC)CC` registered a Retention_time of 10.4 min. Moreover, in [10], the efflux ratio at 2 h was 7. Besides, the Stability is 64% with Plasma [5], 61% in the series with Plasma [6], 97% in [8] and 100% in series [9]. The Papp B→A at 2 h, 100 µM in series [11] came out at 35 nm/s. Moreover, the permeability was 63% in series [12], 93% in [13], 15% in series [16] and 74% in series [17]. For the same compound, the Papp A→B at 2 h, 100 µM in series [15] came out at 5 nm/s. Moreover, the t1/2 with Plasma [7] is 2.2 h.

The term efflux ratio denotes a quotient of directional permeabilities that is used to spot active efflux. In general, Papp B→A refers to how fast a substance crosses the layer from the basolateral side. Broadly, the Papp A→B is how fast a substance crosses the layer from the apical side.
